The record followed here is ChEMBL document CHEMBL1148553, “C8c-C15 monoseco-analogues of the phenanthroquinolizidine alkaloids julandine and cryptopleurine exhibiting potent anti-angiogenic properties” (Bioorg Med Chem Lett, 2006).

Some results are limits rather than exact numbers.

One experiment deals with TF-1. In words: Cytotoxicity against human erythroleukemia TF1 cells. Format: functional, cell-based. In short, it runs like this: (§1)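 Dose-response proliferation assay over 0.16 to 20 µM (final) in tissue-culture plates. Cells were incubated 72 h at 37 °C in 5% CO2, and inhibition was read as Alamar Blue conversion by fluorescence at excitation/emission 544/590 nm.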
The next experiment concerns BT-20. The experiment can be described thus: Cytotoxicity against human breast carcinoma, BT20 cells. The format is functional, cell-based. An outline of the steps: as §1
The test system of the next experiment is MAT-Ly-Lu. The experiment can be described thus: Cytotoxicity against rat prostate carcinoma, MatLyLu cells. Format: functional, cell-based. In short, it runs like this:
as §1

Another experiment deals with KHOS/NP. In words: Cytotoxicity against human osteosarcoma, KHOS-NP cells. The format is functional, cell-based. An outline of the steps: as §1
A further experiment has as its system A-431. In words: Cytotoxicity against human epidermoid carcinoma, A431 cells. The format is functional, cell-based. An outline of the steps: as §1
Another experiment concerns A-375. The experiment can be described thus: Cytotoxicity against human melanoma, A375 cells. The format is functional, cell-based. An outline of the steps:
as §1

In a further experiment the test system is A549. In words: Cytotoxicity against human lung carcinoma, A549 cells. The format is functional, cell-based. An outline of the steps: as §1
The subject of the next experiment is HCT-15. The experiment can be described thus: Cytotoxicity against human colon carcinoma, HCT15 cells. The format is functional, cell-based. An outline of the steps: as §1
For another experiment, the system named is HT-1376. In words: Cytotoxicity against human bladder carcinoma, HT1376 cells. The format is functional, cell-based. In short, it runs like this: as §1
In the next experiment the test system is PA-1. In words: Cytotoxicity against human ovarian teratocarcinoma, PA1 cells. Format: functional, cell-based. An outline of the steps:
as §1

The next experiment relates to HepG2. In words: Cytotoxicity against human hepatoma, HEPG2 cells. The format is functional, cell-based. In short, it runs like this:
as §1

The subject of another experiment is HEK293. In words: Cytotoxicity against HEK293 cells. The format is functional, cell-based. Particulars: Homo sapiens. In short, it runs like this: as §1
For the next experiment, the system named is BUD-8. In words: Cytotoxicity against human fibroblast, BUD8 cells. The format is functional, cell-based. An outline of the steps: as §1
For a further experiment, the system named is Ramos. The experiment can be described thus: Cytotoxicity against human Burkitt lymphoma, RAMOS cells. Format: functional, cell-based. In short, it runs like this: as §1
In another experiment the test system is Daudi. The experiment can be described thus: Cytotoxicity against human Burkitt lymphoma, DAUDI cells. Format: functional, cell-based. In short, it runs like this:
as §1

The next experiment concerns MES-SA. The experiment can be described thus: Cytotoxicity against human uterine sarcoma, MES-SA cells. The format is functional, cell-based. An outline of the steps:
as §1

A further experiment deals with MES-SA/Dx5. In words: Cytotoxicity against human uterine sarcoma, MES-SA-Dx5 cells derived from MES-SA. Format: functional, cell-based. An outline of the steps:
as §1

Another experiment deals with CTLL. In words: Cytotoxicity against murine cytotoxic T cells, CTLL2. Format: functional, cell-based. Particulars: Mus musculus. In short, it runs like this:
as §1

The species named for experiment [1] is Rattus norvegicus. In words: Inhibition of blood vessel growth in rat aorta at 100 ug/mL. The format is functional. In short, it runs like this:
(§2)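 In vitro angiogenesis assay using rat aorta blood vessel fragments, with compounds dissolved in DMSO. The read-out is percent inhibition of blood vessel growth at each fixed test concentration.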

Experiment [2] is filed under the species Rattus norvegicus. The experiment can be described thus: Inhibition of blood vessel growth in rat aorta at 10 ug/mL. Format: functional. An outline of the steps:
as §2

The species entered for experiment [3] is Rattus norvegicus. In words: Inhibition of blood vessel growth in rat aorta at 1 ug/mL. Format: functional. An outline of the steps:
as §2

The species entered for experiment [4] is Rattus norvegicus. In words: Inhibition of blood vessel growth in rat aorta at 0.1 ug/mL. The format is functional. In short, it runs like this:
as §2

A further experiment relates to MCF7. In words: Cytotoxicity against human breast carcinoma, MCF7 cells. Format: functional, cell-based. An outline of the steps: as §1

One may read the IC50 as the concentration at which inhibition is half-maximal. Low values mean inhibition by little substance, high ones a need for much substance. What is called inhibition is the change of the read-out against control, counted positive when it falls. Take `COc1ccc(/C=C(/CN2CCCC[C@H]2C)c2ccc(O)cc2)cc1OC`: the IC50 with TF-1, in the experiment on BT-20, in the experiment on MAT-Ly-Lu, in the experiment on KHOS/NP, in the experiment on A-431 and in the experiment with A-375 was above 20 µM throughout. In addition, the IC50 in the experiment on A549, in the experiment on HCT-15, in the experiment on HT-1376, with PA-1, in the experiment on HepG2 and in the experiment on HEK293 was above 20 µM each time. Further, the IC50 in the experiment on BUD-8, with Ramos, with Daudi, in the experiment with MES-SA, with MES-SA/Dx5 and with CTLL was above 20 µM throughout. The compound further yielded an inhibition at 100 µg/mL in the experiment listed under Rattus norvegicus [1] of 100%. In the experiment filed under Rattus norvegicus [2], the inhibition at 10 µg/mL was 65%. Moreover, the inhibition at 1 µg/mL in the experiment filed under Rattus norvegicus [3] came to 43%.
In the case of `COc1ccc(/C(=C\c2ccc(OC)c(OC)c2)CN2CCCC[C@H]2C)cc1`, the IC50 with TF-1, in the experiment on BT-20, in the experiment on MAT-Ly-Lu, in the experiment with KHOS/NP, in the experiment with A-431 and in the experiment with A-375 was above 20 µM each time. Moreover, the IC50 with A549, in the experiment on HCT-15, with HT-1376, in the experiment on PA-1, in the experiment with HepG2 and in the experiment on HEK293 was above 20 µM throughout. Also, the concentration for half-maximal inhibition (IC50) in the experiment on BUD-8, in the experiment on Ramos, with Daudi, with MES-SA, with MES-SA/Dx5 and in the experiment on CTLL was above 20 µM in each case. The inhibition at 100 µg/mL in the experiment listed under Rattus norvegicus [1] amounted to 100%. Also, the inhibition at 10 µg/mL in the experiment filed under Rattus norvegicus [2] was found to be 62%. The inhibition at 1 µg/mL in the experiment listed under Rattus norvegicus [3] is 59%. In addition, in the experiment listed under Rattus norvegicus [4], testing at 0.1 µg/mL gave an inhibition of 36%.
With `COc1cc2cc(CN3CCCC[C@H]3C)c3ccc(O)cc3c2cc1OC`, the IC50 was 8.4 µM in the experiment with TF-1; 11.6 µM in the experiment with BT-20; above 20 µM in the experiment with MAT-Ly-Lu; 13.4 µM in the experiment with KHOS/NP; 20 µM in the experiment on A-431; 9.38 µM in the experiment with A-375. Also, the IC50 worked out at 15.2 µM in the experiment on A549, 7.97 µM with HCT-15, 6.04 µM in the experiment on HT-1376 and 8.1 µM in the experiment with CTLL. For the same compound, the inhibition at 100 µg/mL in the experiment filed under Rattus norvegicus [1] was 100%. This compound gave an inhibition at 10 µg/mL in the experiment filed under Rattus norvegicus [2] of 85%. Moreover, in the experiment listed under Rattus norvegicus [3], testing at 1 µg/mL gave an inhibition of 47%. Besides, in the experiment filed under Rattus norvegicus [4], testing at 0.1 µg/mL gave an inhibition of 18%.
As for `COc1ccc2ccc3cc(OC)c(OC)cc3c2c1`, the concentration for half-maximal inhibition (IC50) in the experiment with TF-1, in the experiment on BT-20, with MAT-Ly-Lu, in the experiment on KHOS/NP, in the experiment with A-431 and in the experiment on A-375 was above 20 µM each time. The IC50 in the experiment on A549, in the experiment with HCT-15, in the experiment on HT-1376, in the experiment with PA-1, with BUD-8 and with Ramos was above 20 µM in each case. The IC50 is above 20 µM in the experiment on Daudi; above 20 µM with MES-SA; above 20 µM in the experiment on MES-SA/Dx5; above 20 µM in the experiment on MCF7; 17.5 µM with CTLL. The inhibition at 100 µg/mL in the experiment listed under Rattus norvegicus [1] was 83%. The inhibition at 10 µg/mL in the experiment listed under Rattus norvegicus [2] is 42%.
For `COc1ccc2c3c(c4cc(OC)c(OC)cc4c2c1)C[C@H]1CCCCN1C3` [CRYPTOPLEURINE], the IC50 is 0.003 µM with BT-20; 0.003 µM in the experiment with MAT-Ly-Lu; 0.01 µM with KHOS/NP; 0.003 µM with A-431; 0.003 µM in the experiment with A-375; 0.003 µM with A549. The half-inhibitory concentration (IC50) came out at 0.003 µM in the experiment with HCT-15; 0.004 µM with HT-1376; 0.002 µM with PA-1; 0.006 µM in the experiment on BUD-8; 0.003 µM in the experiment with Ramos; 0.002 µM in the experiment with Daudi. Further, the IC50 with MES-SA, with MES-SA/Dx5 and in the experiment with MCF7 was 0.003 µM throughout.
